Measured values published in ChEMBL document CHEMBL1121679, “Gastric antisecretory agents. 1. Antisecretory and antiulcer activity of 5H-[1]benzopyrano[2,3-b]pyridin-5-ylureas and 5H-[1]benzothiopyrano[2,3-b]pyridin-5-ylureas” (1981).

Key:
[1] = system: Canis familiaris; experiment: Antisecretory activity was evaluated in adult mongrel dog after iv administration at 5 mg/kg of dose, expressed as reduction of gastric output; assay type: functional, Canis lupus familiaris, Stomach
Method in brief: (§1)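 Conscious mongrel dogs with surgical Heidenhain pouches. Histamine was infused iv at 0.4 (μg/kg)/min, giving 50–60% of maximal acid output. The test agent was given iv or orally by gavage 1 h into the infusion. Acid output (volume × titrated acid) was collected in 30-min fractions and summed over 3 h, then compared with control runs in the same dog. Usually a single dog per compound.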

[2] = system: Canis familiaris; experiment: Antisecretory activity was evaluated in adult mongrel dog after po administration at 8 mg/kg of dose, expressed as reduction of gastric output; assay type: functional, Canis lupus familiaris, Stomach; method in brief: as §1
[3] = system: Rattus norvegicus; experiment: Compound was measured for percentage inhibition of aspirin-induced ulcers at 30 mg/kg after po administration; assay type: functional
Method in brief: (§2)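 Rats fasted 24 h received the test agent orally in 0.4% methylcellulose-saline, then 1 h later 100 mg/kg aspirin orally. Stomachs were removed 4 h after aspirin and opened along the greater curvature, and ulcers were counted under a 2× magnifier. Inhibition was based on mean lesion number vs controls. Eight rats per compound; Student's t test.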

[4] = system: Rattus norvegicus; experiment: Antisecretory activity was evaluated in pylorus ligated rat after ip administration at 40 mg/kg of dose, expressed as reduction of gastric output; conditions: route intraperitoneal
[5] = system: Rattus norvegicus; experiment: Compound was measured for percentage inhibition of aspirin-induced ulcers at 20 mg/kg after po administration; assay type: functional; method in brief: as §2
[6] = system: Rattus norvegicus; experiment: Compound was measured for percentage inhibition of aspirin-induced ulcers at 10 mg/kg after po administration; assay type: functional; method in brief: as §2
[7] = system: Canis familiaris; experiment: Compound was measured for percentage reduction in food stimulated canine gastric acid secretion after iv administration at 5 mg/kg dosage; assay type: functional, Canis lupus familiaris, Stomach
Method in brief: (§3)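 Heidenhain pouch dogs given the test agent (iv or oral) together with a meal of 250 g ground cooked beef hearts. Acid output was collected and expressed as percent reduction relative to control studies in the same animal; n per entry as reported.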

[8] = system: Canis familiaris; experiment: Compound was measured for percentage reduction in food stimulated canine gastric acid secretion after po administration at 8 mg/kg dosage; assay type: functional, Canis lupus familiaris, Stomach; method in brief: as §3
[9] = system: Canis familiaris; experiment: Compound was measured for percentage reduction in insulin hypoglycemia stimulated canine gastric acid secretion after iv administration at 5 mg/kg dosage; assay type: functional, Canis lupus familiaris, Stomach
Method in brief: (§4)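 Dogs with simple gastric fistulas. The test agent (iv or oral) was given at the time of regular insulin injection. Gastric collections were made for 3 h, and percent reduction of acid output was calculated against control studies in the same animals; n per entry as reported.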

[10] = system: Canis familiaris; experiment: Compound was measured for percentage reduction in insulin hypoglycemia stimulated canine gastric acid secretion after po administration at 8 mg/kg dosage; assay type: functional, Canis lupus familiaris, Stomach; method in brief: as §4
[11] = system: Canis familiaris; experiment: Compound was measured for percentage reduction in dimaprit stimulated canine gastric acid secretion after iv administration at 5 mg/kg dosage; assay type: functional, Canis lupus familiaris, Stomach
Method in brief: (§5)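 Heidenhain pouch dogs. Acid output was summed over 3 h after dosing and expressed as percent reduction relative to control studies in the same animal; n per entry as reported.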

[12] = system: Rattus norvegicus; experiment: Compound was measured for percentage inhibition of aspirin-induced ulcers at 3 mg/kg after po administration; assay type: functional; method in brief: as §2
[13] = system: Canis familiaris; experiment: Compound was measured for percentage reduction in dimaprit stimulated canine gastric acid secretion after po administration at 8 mg/kg dosage; assay type: functional, Canis lupus familiaris, Stomach; method in brief: as §5
[14] = system: Canis familiaris; experiment: Compound was measured for percentage reduction in food stimulated canine gastric acid secretion after iv administration at 5 mg/kg dosag; assay type: functional, Canis lupus familiaris, Stomach; method in brief: as §3

| SMILES | Reduction [1] | Reduction [2] | Reduction [4] | other results |
| --- | --- | --- | --- | --- |
| CN(C)C(=O)NC1c2ccccc2Oc2ncccc21 (stereo unspecified) | 35% | <30% | 95% | inhibition in vivo at 30 mg/kg [3]: 74% |
| CN(C)C(=O)N(C)C1c2ccccc2Oc2ncccc21 (stereo unspecified) | <30% | – | 96% | inhibition in vivo at 20 mg/kg [5]: 100% |
| CN(C(N)=O)C1c2ccccc2Oc2ncccc21 (stereo unspecified) | 30% | – | 70% | – |
| CNC(=O)N(C)C1c2ccc(OC)cc2Oc2ncccc21 (stereo unspecified) | 54% | <30% | 60% | – |
| CN/C(=N\CCSCc1nc[nH]c1C)NC#N [CIMETIDINE] | 84% | 86% | 74% | inhibition in vivo at 10 mg/kg [6]: 67% |
| CNC(=O)N(C)C1c2cccnc2Oc2c(F)cccc21 (stereo unspecified) | <30% | – | 35% | – |
| CNC(=O)N(C)C1c2ccccc2Oc2ncccc21 (stereo unspecified) | 84% | <30% | – | Reduction [7]: 69%; Reduction [8]: <30%; Reduction [9]: 79%; Reduction [10]: <30%; Reduction [11]: 58%; inhibition in vivo at 10 mg/kg [6]: 89%; inhibition in vivo at 30 mg/kg [3]: 100%; inhibition in vivo at 3 mg/kg [12]: 51% |
| CNC(=O)N(C)C1c2ccccc2Sc2ncccc21 (stereo unspecified) | 80% | <30% | 96% | Reduction [8]: <30%; Reduction [9]: 97%; Reduction [10]: 62%; Reduction [11]: 78%; Reduction [13]: <30%; Reduction [14]: 78%; inhibition in vivo at 10 mg/kg [6]: 68%; inhibition in vivo at 30 mg/kg [3]: 100%; inhibition in vivo at 3 mg/kg [12]: 0% |
| CN(C(=O)Nc1ccccc1)C1c2ccccc2Oc2ncccc21 (stereo unspecified) | 55% | <30% | 45% | – |
| CNC(=O)N(C)C1c2cc(OC)ccc2Oc2ncccc21 (stereo unspecified) | 51% | <30% | 59% | – |
| CNC(=O)N(C)C1c2cc([N+](=O)[O-])ccc2Oc2ncccc21 (stereo unspecified) | <30% | – | 71% | – |
| CNC(=O)N(C)C1c2ccc(C)cc2Oc2ncccc21 (stereo unspecified) | 75% | <30% | 81% | – |
| CNC(=O)N(C)C1c2cc(CO)ccc2Oc2ncccc21 (stereo unspecified) | <30% | – | <30% | – |
| CNC(=O)N(C)C1c2cc(C(=O)OC)ccc2Oc2ncccc21 (stereo unspecified) | <30% | – | <30% | – |
| CN(C(=O)N1CCOCC1)C1c2ccccc2Oc2ncccc21 (stereo unspecified) | 64% | <30% | 95% | – |
| CN(C(=O)NC(C)(C)C)C1c2ccccc2Oc2ncccc21 (stereo unspecified) | 35% | <30% | 82% | – |
| CN1CCN(C(=O)N(C)C2c3ccccc3Oc3ncccc32)CC1 (stereo unspecified) | <30% | <30% | 94% | – |
| CNC(=O)N(C)C1c2cc(F)ccc2Oc2ncccc21 (stereo unspecified) | 63% | <30% | 68% | – |
| CNC(=O)N(C)C1c2cccnc2Oc2cccc(C(F)(F)F)c21 (stereo unspecified) | <30% | – | 71% | – |
| CN(C(=O)N1CCCCC1)C1c2ccccc2Oc2ncccc21 (stereo unspecified) | 31% | – | 72% | – |
| NC(=O)NC1c2ccccc2Oc2ncccc21 (stereo unspecified) | 36% | – | 46% | – |
| CNC(=O)N(C)C1c2ccc(C(F)(F)F)cc2Oc2ncccc21 (stereo unspecified) | <30% | – | 46% | – |
| CNC(=O)N(C)C1c2ccccc2Oc2cccnc21 (stereo unspecified) | 38% | 34% | 37% | – |
| CNC(=O)N(C)C1c2cccnc2Oc2c(Cl)cccc21 (stereo unspecified) | <30% | – | 60% | – |
| CNC(=O)N(C)C1c2ccccc2S(=O)(=O)c2ncccc21 (stereo unspecified) | <30% | – | <30% | – |
| CNC(=O)N(C)C1c2cc(Cl)c(C)cc2Oc2ncccc21 (stereo unspecified) | <30% | – | 65% | – |
| CNC(=O)N(C)C1c2ccccc2Oc2ccncc21 (stereo unspecified) | <30% | – | 77% | – |
| CNC(=O)NC1c2ccccc2Oc2ncccc21 (stereo unspecified) | 31% | – | 54% | – |
| CNC(=O)N(C)C1c2cc(C)ccc2Oc2ncccc21 (stereo unspecified) | 62% | <30% | 71% | – |
